# Measurements from ChEMBL document CHEMBL1137574, “Synthesis and structure-activity relationship for a novel class of potent and selective carbamate-based inhibitors of hormone selective lipase with acute in vivo antilipolytic effects” (J Med Chem, 2007).
# pIC50: −log10 of the molar value.
# How the values were obtained:
# Acetylcholinesterase = Acetylcholinesterase (Homo sapiens, UniProt P22303); experiment: Inhibition of acetylcholine esterase
# Summary of the method: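 Acetylcholinesterase activity measured with acetylthiocholine substrate. Inhibitor at six concentrations in 5-fold steps from a maximum of 100 µM, duplicate measurements averaged. IC50 from variable-slope sigmoidal dose-response fit.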
# Cholinesterase = Cholinesterase (Homo sapiens, UniProt P06276); experiment: Inhibition of butyrylcholine esterase
# Sequence of Cholinesterase (P06276 whole entry): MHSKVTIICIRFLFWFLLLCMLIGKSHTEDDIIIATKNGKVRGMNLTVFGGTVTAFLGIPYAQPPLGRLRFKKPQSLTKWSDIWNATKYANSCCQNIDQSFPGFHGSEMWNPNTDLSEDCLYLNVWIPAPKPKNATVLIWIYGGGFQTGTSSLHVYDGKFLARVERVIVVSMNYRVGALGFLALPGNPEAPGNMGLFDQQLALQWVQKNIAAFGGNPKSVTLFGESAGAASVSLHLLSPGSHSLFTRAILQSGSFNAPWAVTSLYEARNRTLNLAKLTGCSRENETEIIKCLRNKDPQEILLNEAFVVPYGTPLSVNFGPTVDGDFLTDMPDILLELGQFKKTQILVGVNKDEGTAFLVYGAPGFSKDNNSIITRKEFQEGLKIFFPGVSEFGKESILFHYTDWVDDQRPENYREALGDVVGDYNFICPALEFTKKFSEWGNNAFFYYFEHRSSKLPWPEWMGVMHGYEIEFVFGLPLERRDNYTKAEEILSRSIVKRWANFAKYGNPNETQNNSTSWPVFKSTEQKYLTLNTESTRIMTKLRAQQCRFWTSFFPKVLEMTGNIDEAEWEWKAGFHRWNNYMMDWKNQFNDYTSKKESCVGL
# Hormone-sensitive lipase = target: T1, Hormone-sensitive lipase (Homo sapiens, UniProt Q05469); experiment: Inhibition of recombinant human hormone-sensitive lipase
# T1 sequence (Q05469 whole entry): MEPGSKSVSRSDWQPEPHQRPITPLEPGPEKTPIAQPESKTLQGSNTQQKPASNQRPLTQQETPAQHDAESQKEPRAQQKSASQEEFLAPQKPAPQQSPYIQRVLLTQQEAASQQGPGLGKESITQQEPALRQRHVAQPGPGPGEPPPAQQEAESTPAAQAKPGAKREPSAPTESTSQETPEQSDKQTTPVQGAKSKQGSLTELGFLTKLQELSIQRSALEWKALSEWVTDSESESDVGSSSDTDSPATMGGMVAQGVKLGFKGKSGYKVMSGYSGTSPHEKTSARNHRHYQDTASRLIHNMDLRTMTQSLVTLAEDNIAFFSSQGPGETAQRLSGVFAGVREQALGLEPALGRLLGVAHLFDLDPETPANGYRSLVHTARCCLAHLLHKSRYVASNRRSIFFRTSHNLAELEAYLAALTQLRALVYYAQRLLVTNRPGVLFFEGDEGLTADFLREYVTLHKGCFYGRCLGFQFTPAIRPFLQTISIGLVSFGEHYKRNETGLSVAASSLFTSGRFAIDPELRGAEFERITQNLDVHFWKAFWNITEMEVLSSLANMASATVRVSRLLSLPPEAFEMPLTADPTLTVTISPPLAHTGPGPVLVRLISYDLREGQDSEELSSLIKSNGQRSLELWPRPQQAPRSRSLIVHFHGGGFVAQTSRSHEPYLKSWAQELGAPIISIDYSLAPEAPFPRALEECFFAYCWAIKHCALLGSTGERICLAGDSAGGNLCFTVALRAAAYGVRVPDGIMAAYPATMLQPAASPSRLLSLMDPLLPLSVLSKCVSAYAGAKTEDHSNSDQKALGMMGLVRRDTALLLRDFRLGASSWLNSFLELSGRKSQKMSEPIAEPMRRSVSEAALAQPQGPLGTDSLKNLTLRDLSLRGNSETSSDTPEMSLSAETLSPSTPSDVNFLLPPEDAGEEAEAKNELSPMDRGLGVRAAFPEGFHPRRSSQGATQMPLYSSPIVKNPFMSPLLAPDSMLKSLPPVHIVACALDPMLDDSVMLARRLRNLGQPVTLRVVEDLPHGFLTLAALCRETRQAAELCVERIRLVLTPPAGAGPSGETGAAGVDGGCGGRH
# [1] = Oral bioavailability in Sprague-Dawley rat at 1 mg/kg, po; format: ADME, organism-based; conditions: in vivo
# Summary of the method: (§1)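 Male Sprague-Dawley rats, 12 weeks old, dosed by oral gavage and i.v. in 10% hydroxypropyl cyclodextrin in phosphate buffer pH 7.0, with one rat per time point. Plasma was diluted 1:1 in 10% methanol, centrifuged and quantified by turbulent-flow chromatography–tandem MS against plasma calibration curves (10-3000 ng/mL).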
# [2] = Cmax in Sprague-Dawley rat at 0.5 mg/kg, iv and 1 mg/kg, po; format: ADME, organism-based; conditions: in vivo; summary of the method: as §1
# [3] = Oral bioavailability in Sprague-Dawley rat at 2.2 mg/kg, po; format: ADME, organism-based; conditions: in vivo
# Summary of the method: (§2)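 Rat PK study, one rat per time point. Dosed i.v. and p.o. by gavage in 10% hydroxypropyl cyclodextrin in phosphate buffer pH 7.0; one compound was given in 20% Tween 80 plus 5% glucose in phosphate buffer pH 7.0. Plasma was diluted 1:1 with 10% methanol and centrifuged, then quantified by turbulent-flow chromatography–MS/MS against plasma calibration curves spanning 10-3000 ng/mL.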
# [4] = Clearance in Sprague-Dawley rat at 1.1 mg/kg, iv and 2.2 mg/kg, po; format: ADME, organism-based; conditions: in vivo; summary of the method: as §2
# Sequence of Acetylcholinesterase (P22303 whole entry): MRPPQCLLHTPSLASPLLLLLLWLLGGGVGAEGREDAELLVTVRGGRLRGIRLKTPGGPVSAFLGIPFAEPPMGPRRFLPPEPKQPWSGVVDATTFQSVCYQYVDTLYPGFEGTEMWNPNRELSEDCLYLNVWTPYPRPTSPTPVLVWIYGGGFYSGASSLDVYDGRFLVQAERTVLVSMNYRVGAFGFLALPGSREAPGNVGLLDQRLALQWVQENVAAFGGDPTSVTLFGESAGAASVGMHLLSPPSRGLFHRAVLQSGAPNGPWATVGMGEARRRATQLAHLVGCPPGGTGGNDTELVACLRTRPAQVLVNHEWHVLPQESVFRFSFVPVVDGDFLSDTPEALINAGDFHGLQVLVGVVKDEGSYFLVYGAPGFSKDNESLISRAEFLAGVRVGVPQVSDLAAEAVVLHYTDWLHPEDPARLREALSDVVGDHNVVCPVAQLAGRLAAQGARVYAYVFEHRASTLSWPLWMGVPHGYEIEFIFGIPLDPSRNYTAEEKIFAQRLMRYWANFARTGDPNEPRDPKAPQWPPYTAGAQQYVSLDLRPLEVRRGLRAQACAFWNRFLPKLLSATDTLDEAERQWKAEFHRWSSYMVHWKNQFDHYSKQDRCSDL
SMILES,pIC50 (Acetylcholinesterase),pIC50 (Cholinesterase),other results
CN(C(=O)Oc1ccc(Oc2ncc(C(F)(F)F)cc2Cl)cc1)c1ccccc1,< 4.30,< 4.30,
CN(C(=O)Oc1ccc(Oc2ccc(C(F)(F)F)cn2)cc1)c1ccccc1Cl,< 4.30,< 4.30,
CN(C)C(=O)Oc1ccc(Oc2ncc(Cl)cc2Cl)cc1,< 4.30,< 4.30,pIC50 (Hormone-sensitive lipase): < 4.30
CN(C(=O)Oc1ccc(Oc2ccc(C(F)(F)F)cn2)cc1)C(C)(C)C,< 4.30,< 4.30,pIC50 (Hormone-sensitive lipase): < 5.30
O=C(Oc1ccc(Oc2ccc(C(F)(F)F)cn2)cc1)N1CCOCC1,< 4.30,< 4.30,bioavailability [1]: 12%; Cmax [2]: 21 ng/mL
CCN(C(=O)Oc1ccc(Oc2ccc(C(F)(F)F)cn2)cc1)c1ccccc1,,,pIC50 (Hormone-sensitive lipase): < 5.30
CC1CCCN(C(=O)Oc2ccc(Oc3ccc(C(F)(F)F)cn3)cc2)C1 (stereo not drawn),< 4.30,< 4.30,
CN(C(=O)Oc1ccc(Oc2ccc(C(F)(F)F)cn2)cc1)c1cccc(Cl)c1,< 4.30,< 4.30,
O=C(Oc1ccc(Oc2ncc(Cl)cc2Cl)cc1)N1CCOCC1,< 4.30,< 4.30,
CN(C(=O)Oc1ccc(Oc2ccc(C(F)(F)F)cn2)cc1)c1ccc(Cl)cc1,< 4.30,< 4.30,
Cc1ccccc1N(C)C(=O)Oc1ccc(Oc2ccc(C(F)(F)F)cn2)cc1,< 4.30,< 4.30,
O=C(Oc1ccc(Oc2ccc(C(F)(F)F)cn2)cc1)N1CCc2ccccc2C1,< 4.30,< 4.30,
CN(C(=O)Oc1ccc(Oc2c(Cl)cncc2Cl)cc1)c1ccccc1,< 4.30,< 4.30,
COc1ccc(N(C)C(=O)Oc2ccc(Oc3ccc(C(F)(F)F)cn3)cc2)cc1,< 4.30,< 4.30,
O=C(Oc1ccc(Oc2ccc(C(F)(F)F)cn2)cc1)N1CCCc2ccc(C(F)(F)F)cc21,< 4.30,< 4.30,pIC50 (Hormone-sensitive lipase): < 5.30
CC1CCCCN1C(=O)Oc1ccc(Oc2ccc(C(F)(F)F)cn2)cc1 (stereo not drawn),< 4.30,< 4.30,pIC50 (Hormone-sensitive lipase): < 5.30
CC(C)N(C)C(=O)Oc1ccc(Oc2ccc(C(F)(F)F)cn2)cc1,< 4.30,< 4.30,pIC50 (Hormone-sensitive lipase): < 5.30
O=C(Oc1ccc(Oc2ccc(C(F)(F)F)cn2)cc1)N1CCC(Cc2ccccc2)CC1,,< 4.30,
CN(Cc1ccccc1)C(=O)Oc1ccc(Oc2ccc(C(F)(F)F)cn2)cc1,< 4.30,< 4.30,

SMILES,pIC50 (Acetylcholinesterase),pIC50 (Cholinesterase),other results
O=C(Oc1ccc(Oc2ncc(Cl)cc2Cl)cc1)N1CCCC1,< 4.30,< 4.30,
CN(C(=O)Oc1ccc(Oc2ccccc2)cc1)c1ccccc1,< 4.30,< 4.30,pIC50 (Hormone-sensitive lipase): < 5.30
CN(C(=O)Oc1ccc(Oc2ncc(Cl)cc2Cl)cc1)c1ccccc1,< 4.30,< 4.30,
CC1CCN(C(=O)Oc2ccc(Oc3ccc(C(F)(F)F)cn3)cc2)CC1,< 4.30,< 4.30,
O=C(c1ccccc1)C1CCN(C(=O)Oc2ccc(Oc3ccc(C(F)(F)F)cn3)cc2)CC1,,< 4.30,
CN(C(=O)Oc1ccc(Oc2ccc(C(F)(F)F)cn2)cc1)C1CCCCC1,< 4.30,< 4.30,pIC50 (Hormone-sensitive lipase): < 5.30
O=C(Oc1ccc(Oc2ccc(C(F)(F)F)cn2)cc1)N1CCCC1,< 4.30,< 4.30,
CC1CN(C(=O)Oc2ccc(Oc3ccc(C(F)(F)F)cn3)cc2)CC(C)O1 (stereo not drawn),< 4.30,< 4.30,
CCCCNC(=O)Oc1ccc(Oc2ncc(Cl)cc2Cl)cc1,< 4.30,4.72,
Cc1ccc(N(C)C(=O)Oc2ccc(Oc3ccc(C(F)(F)F)cn3)cc2)cc1,< 4.30,< 4.30,
CN(C(=O)Oc1ccc(Oc2ccc(Cl)cn2)cc1)c1ccccc1,< 4.30,< 4.30,
CN(C(=O)Oc1ccc(Oc2ccc(C(F)(F)F)cn2)cc1)c1ccccc1,< 4.30,< 4.30,bioavailability [3]: 16%; clearance [4]: 61 mL/min/kg
COc1ccccc1N(C)C(=O)Oc1ccc(Oc2ccc(C(F)(F)F)cn2)cc1,< 4.30,< 4.30,
O=C(Oc1ccc(Oc2ccc(C(F)(F)F)cn2)cc1)N1CCc2ccccc21,< 4.30,< 4.30,pIC50 (Hormone-sensitive lipase): < 5.52
O=C(Oc1ccc(Oc2ccc(C(F)(F)F)cn2)cc1)N1Cc2ccccc2C1,< 4.30,< 4.30,
O=C(Oc1ccc(Oc2ccc(C(F)(F)F)cn2)cc1)N1CCCCC1,< 4.30,5.09,
Cc1cccc(N(C)C(=O)Oc2ccc(Oc3ccc(C(F)(F)F)cn3)cc2)c1,< 4.30,< 4.30,
CN(C(=O)Oc1ccc(Nc2ccc(C(F)(F)F)cn2)cc1)c1ccccc1,< 4.30,< 4.30,
